# Tests used:
# [1] = tested on: Staphylococcus aureus; experiment: Antimicrobial activity against linezolid-susceptible Staphylococcus aureus ATCC 33591 infected in THP1 cells after 24 hrs; assay type: functional, organism-based; details: ATCC 33591, THP-1, 24 h
# Outline: (§1)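 Bacteria were phagocytosed by human THP-1 macrophage-like cells, then exposed to a range of drug concentrations for a fixed time: 24 h for S. aureus, S. epidermidis and L. monocytogenes, 48 h for L. pneumophila. Change in CFU versus the initial inoculum was fitted with a sigmoidal curve to give Emin, Emax (relative maximal efficacy), EC50 and static concentration (Cs).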
# [2] = tested on: Staphylococcus aureus; experiment: Bacteriostatic activity against linezolid-resistant Staphylococcus aureus SA238L infected in human epidermal keratinocytes cells after 24 hrs; assay type: functional
# Outline: (§2)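 Adherent nonphagocytic cells were infected at 5 × 10^7 to 1 × 10^8 bacteria/ml with 2 h phagocytosis. Cells used: Calu-3 bronchial epithelium grown in uncoated flasks, neonatal foreskin keratinocytes on collagen-coated wells, primary human osteoblasts, and primary rat embryo fibroblasts. Antibiotic was then given over a concentration range for 24 h. Cs came from a sigmoidal fit of CFU change.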
# [3] = tested on: Staphylococcus aureus; experiment: Antimicrobial activity against Linezolid resistant hospital acquired methicillin-resistant Staphylococcus aureus SA238L after 24 hrs; assay type: functional
# [4] = tested on: Listeria monocytogenes; experiment: Antimicrobial activity against Listeria monocytogenes infected in THP1 cells after 24 hrs; assay type: functional, organism-based; details: THP-1, 24 h; outline: as §1
# [5] = tested on: THP-1; experiment: Ratio of drug level for cellular to extracellular region of Staphylococcus aureus infected human THP-1 cells at 4 mg/liter after 2 hrs; assay type: ADME, cell-based; details: thp-1, 2 h
# Outline: (§3)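 Cells were exposed to [14C]radezolid for 2 or 24 h. Cell-associated drug in lysates was measured by liquid scintillation counting (detection limit 0.003 mg/liter; linear 0.01–0.78 mg/liter). Content was normalised to cell protein (Lowry). It was converted to apparent cellular concentration at 5 μl per mg protein and expressed relative to the extracellular concentration.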
# [6] = tested on: Staphylococcus aureus; experiment: Antimicrobial activity against linezolid-resistant Staphylococcus aureus SA238L infected in rat fibroblast cells assessed as log reduction in bacterial count after 24 hrs; assay type: functional
# Outline: (§4)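 S. aureus was internalized by adherent nonphagocytic cells: Calu-3, HUVEC, keratinocytes on collagen-coated wells, osteoblasts, or rat embryo fibroblasts. Inoculum was 5 × 10^7 to 1 × 10^8 bacteria/ml with 2 h phagocytosis (HUVEC: 2 × 10^6/ml, 1 h). Cells were then exposed to graded drug concentrations for 24 h. CFU change versus the original inoculum was fitted sigmoidally for Emax and Cs.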
# [7] = tested on: Staphylococcus aureus; experiment: Bacteriostatic activity against Staphylococcus aureus infected in THP1 cells after 24 hrs; assay type: functional, THP-1; outline: as §1
# [8] = tested on: Staphylococcus aureus; experiment: Antimicrobial activity against linezolid-susceptible Staphylococcus aureus SA238 infected in THP1 cells at pH 7.4 after 24 hrs; assay type: functional, organism-based; details: SA238, THP-1, 24 h
# [9] = tested on: Staphylococcus aureus; experiment: Antimicrobial activity against linezolid-susceptible Staphylococcus aureus SA040 infected in THP1 cells assessed as log reduction in bacterial count after 24 hrs; assay type: functional, THP-1; outline: as §1
# [10] = tested on: Legionella pneumophila; experiment: Antimicrobial activity against Legionella pneumophila ATCC 33153 infected in THP1 cells after 48hrs; assay type: functional, organism-based; details: ATCC 33153, THP-1, 48 h; outline: as §1
# [11] = tested on: Staphylococcus aureus; experiment: Antimicrobial activity against methicillin-susceptible Staphylococcus aureus SA040 after 24 hrs; assay type: functional; details: SA040, 24 h
# [12] = tested on: Staphylococcus aureus; experiment: Antimicrobial activity against linezolid-susceptible Staphylococcus aureus SA238 infected in rat fibroblast cells assessed as log reduction in bacterial count after 24 hrs; assay type: functional; outline: as §4
# [13] = tested on: Staphylococcus aureus; experiment: Antimicrobial activity against linezolid-resistant Staphylococcus aureus SA040L infected in THP1 cells assessed as log reduction in bacterial count after 24 hrs; assay type: functional, THP-1; outline: as §1
# [14] = tested on: Staphylococcus aureus; experiment: Antimicrobial activity against Staphylococcus aureus infected in THP1 cells after 24 hrs; assay type: functional, organism-based; details: THP-1, 24 h; outline: as §1
# [15] = tested on: Staphylococcus aureus; experiment: Antimicrobial activity against community acquired methicillin-resistant Staphylococcus aureus NRS384 after 24 hrs; assay type: functional; details: NRS384, 24 h
# [16] = tested on: Staphylococcus epidermidis; experiment: Bacteriostatic activity against Staphylococcus epidermidis infected in THP1 cells after 24 hrs; assay type: functional, THP-1; outline: as §1
# [17] = tested on: Staphylococcus aureus; experiment: Antimicrobial activity against linezolid-susceptible Staphylococcus aureus SA238 after 24 hrs; assay type: functional, organism-based; details: SA238, 24 h
# [18] = tested on: Staphylococcus aureus; experiment: Antimicrobial activity against linezolid-resistant Staphylococcus aureus SA238L infected in human osteoblasts cells assessed as log reduction in bacterial count after 24 hrs; assay type: functional; outline: as §4
# [19] = Ratio of drug level for cellular to extracellular region of Staphylococcus aureus infected rat fibroblast at 4 mg/liter after 2 hrs; assay type: ADME, cell-based; outline: as §3
# [20] = tested on: Staphylococcus aureus; experiment: Antimicrobial activity against linezolid-susceptible Staphylococcus aureus NRS18 infected in THP1 cells assessed as log reduction in bacterial count after 24 hrs; assay type: functional, THP-1; outline: as §1
# [21] = tested on: Staphylococcus epidermidis; experiment: Antimicrobial activity against Staphylococcus epidermidis infected in THP1 cells after 24 hrs; assay type: functional, organism-based; details: THP-1, 24 h; outline: as §1
# [22] = tested on: Staphylococcus aureus; experiment: Antimicrobial activity against linezolid-resistant Staphylococcus aureus SA238L infected in THP1 cells assessed as log reduction in bacterial count after 24 hrs; assay type: functional, THP-1; outline: as §1
# [23] = tested on: Staphylococcus aureus; experiment: Bacteriostatic activity against linezolid-resistant Staphylococcus aureus SA238L infected in human osteoblasts cells after 24 hrs; assay type: functional; outline: as §2
# [24] = tested on: Staphylococcus aureus; experiment: Bacteriostatic activity against linezolid-susceptible Staphylococcus aureus SA238 after 24 hrs; assay type: functional
# Outline: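 Extracellular concentration-response in Mueller-Hinton broth over 24 h. Change in CFU was fitted to a sigmoidal function, and the apparent static concentration (Cs) was derived from the fit.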
# [25] = tested on: THP-1; experiment: Ratio of drug level for cellular to extracellular region of Staphylococcus aureus infected human THP-1 cells at 4 mg/liter after 24 hrs; assay type: ADME, cell-based; details: thp-1, 24 h; outline: as §3
# [26] = tested on: Staphylococcus aureus; experiment: Bacteriostatic activity against linezolid-susceptible Staphylococcus aureus SA238 infected in THP1 cells after 24 hrs; assay type: functional, THP-1
# Outline: (§5)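 Human THP-1 myelomonocytic (macrophage-like) cells infected with S. aureus, then exposed 24 h to a range of antibiotic concentrations. CFU change was measured against the initial inoculum. A sigmoidal dose-response curve was fitted to give Emin, Emax and EC50, and the apparent static concentration (Cs) was taken from the fit.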
# [27] = tested on: Staphylococcus aureus; experiment: Antimicrobial activity against Staphylococcus aureus ATCC 25923 assessed as log reduction in bacterial count at 1 mg/L after 5 hrs; assay type: functional
# Outline: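 Time-course test with S. aureus ATCC 25923, either in Mueller-Hinton broth or after phagocytosis by THP-1 cells. Samples were taken over a 5 h incubation with drug at 1 mg/liter. Read-out was the change in CFU relative to the initial inoculum, reported as means.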
# [28] = tested on: Staphylococcus aureus; experiment: Bacteriostatic activity against linezolid-resistant Staphylococcus aureus SA040L infected in THP1 cells after 24 hrs; assay type: functional, THP-1; outline: as §5
# [29] = Ratio of drug level for cellular to extracellular region of Staphylococcus aureus infected human Calu3 cells at 4 mg/liter after 24 hrs; assay type: ADME, cell-based; details: calu-3, 24 h; outline: as §3
# [30] = tested on: Staphylococcus aureus; experiment: Bacteriostatic activity against linezolid-susceptible Staphylococcus aureus NRS18 infected in THP1 cells after 24 hrs; assay type: functional, THP-1; outline: as §5
# [31] = tested on: Staphylococcus aureus; experiment: Antimicrobial activity against linezolid-resistant Staphylococcus aureus SA040L infected in THP1 cells after 24 hrs; assay type: functional, organism-based; details: THP-1, 24 h; outline: as §1
# [32] = Ratio of drug level for cellular to extracellular region of Staphylococcus aureus infected human keratinocyte at 4 mg/liter after 2 hrs; assay type: ADME, cell-based; outline: as §3
# [33] = tested on: Staphylococcus aureus; experiment: Antimicrobial activity against linezolid-susceptible Staphylococcus aureus SA238 infected in THP-1 cells at pH 5.5 after 24 hrs; assay type: functional, organism-based; details: SA238, THP-1, 24 h
# [34] = Ratio of drug level for cellular to extracellular region of Staphylococcus aureus infected human osteoblast at 4 mg/liter after 24 hrs; assay type: ADME, cell-based; outline: as §3
# [35] = tested on: Staphylococcus aureus; experiment: Bacteriostatic activity against linezolid-susceptible Staphylococcus aureus SA238 infected in rat fibroblast cells after 24 hrs; assay type: functional; outline: as §2
smiles,measurement,setting,value
CC(=O)NC[C@H]1CN(c2ccc(-c3ccc(CNCc4cnn[nH]4)cc3)c(F)c2)C(=O)O1 [RADEZOLID],EC50,[1],0.12 µg/mL
same,Activity,[2],0.6 mg/L
same,MIC,[3],2 µg/mL
same,EC50,[4],0.04 µg/mL
same,Ratio,[5],9.3
same,log10cfu,[6],0.6
same,Activity,[7],0.91 mg/L
same,EC50,[8],0.31 µg/mL
same,log10cfu,[9],-0.96
same,EC50,[10],0.47 µg/mL
same,MIC,[11],1 µg/mL
same,log10cfu,[12],0.6
same,log10cfu,[13],-0.66
same,EC50,[14],0.24 µg/mL
same,MIC,[15],0.5 µg/mL
same,Activity,[16],0.03 mg/L
same,EC50,[17],0.16 µg/mL
same,log10cfu,[18],0.6
same,Ratio,[19],14.4
same,log10cfu,[20],-1
same,EC50,[21],1.51 µg/mL
same,log10cfu,[22],-0.77
same,Activity,[23],0.6 mg/L
same,Activity,[24],0.52 mg/L
same,Ratio,[25],9.8
same,Activity,[26],0.56 mg/L
same,log10cfu,[27],2
same,Activity,[28],0.56 mg/L
same,Ratio,[29],8.3
same,Activity,[30],0.28 mg/L
same,EC50,[31],0.14 µg/mL
same,Ratio,[32],12.6
same,EC50,[33],0.02 µg/mL
same,Ratio,[34],9.7
same,Activity,[35],0.6 mg/L

# — ChEMBL document CHEMBL1275591, “Cellular pharmacodynamics of the novel biaryloxazolidinone radezolid: studies with infected phagocytic and nonphagocytic cells, using Staphylococcus aureus, Staphylococcus epidermidis, Listeria monocytogenes, and Legionella pneumophila” (Antimicrob Agents Chemother, 2010)
